The entries come from a sample that favours hits as a whole.
NOD2 RIPK2 PPI = inhibitors of human NOD2-RIPK2 interaction; actives 0.38% (n = 360,000); CHO BLA complementation NOD2-RIPK2, CCF4 ratio; inhibition, % at 4.98 µM; O43353; in the data active means inhibition above about 21%
Target sequence (O43353 whole entry, looked up): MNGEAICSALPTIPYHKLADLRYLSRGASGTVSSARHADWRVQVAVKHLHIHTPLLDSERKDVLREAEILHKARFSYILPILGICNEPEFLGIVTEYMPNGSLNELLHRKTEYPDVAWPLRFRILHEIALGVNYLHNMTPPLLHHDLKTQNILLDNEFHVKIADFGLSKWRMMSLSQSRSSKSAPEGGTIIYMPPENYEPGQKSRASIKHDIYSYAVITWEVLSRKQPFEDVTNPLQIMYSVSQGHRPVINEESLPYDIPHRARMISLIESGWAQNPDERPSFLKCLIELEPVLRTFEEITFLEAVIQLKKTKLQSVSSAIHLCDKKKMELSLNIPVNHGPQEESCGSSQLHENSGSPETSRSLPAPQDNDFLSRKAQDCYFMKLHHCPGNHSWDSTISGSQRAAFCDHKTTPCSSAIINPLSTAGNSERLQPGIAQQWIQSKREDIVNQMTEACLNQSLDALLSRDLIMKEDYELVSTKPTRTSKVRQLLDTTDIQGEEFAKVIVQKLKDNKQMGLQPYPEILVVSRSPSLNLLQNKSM
XBP1 UPR activ = activators of adaptive arm of unfolded protein response (XBP1); activation, % at 20 µM; actives 0.33% (n = 330,000); AID 463104; CHO-XBP1 luciferase reporter, IRE1-XBP1 UPR activation, luminescence; percent of tunicamycin response, DMSO as zero;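 active means versus positive control, 20 µM dose yields 30% or more activation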
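incubation = overnight seeding at 37 °C, 6 h compound treatment at 37 °C | assay system = CHO-XBP1 cells stably carrying IRE1-XBP1-driven luciferase reporter | input = 1000 cells per well | detection = luciferase luminescence | dosing = single point, 20 µM final compound, 1% DMSO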
TLR9-MyD88 block = TLR9-MyD88 interaction inhibition; CHO BLA complementation TLR9-MyD88, CCF4 FRET ratio; inhibition, % at 4.98 µM; actives 0.21% (n = 340,000);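 active means inhibition above the mean over all tested compounds plus 3 SD, cut at about 21% in these data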
CHOP UPR activ = apoptotic UPR (CHOP) activation; CHO-CHOP luciferase reporter, luminescence; percent of tunicamycin response over DMSO baseline; activation, % at 10 µM; actives 0.34% (n = 330,000);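 active means at 10 µM dose, activation of 40% or more, normalized to positive control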
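Material: CHO-CHOP cells, stable luciferase reporter of PERK-eIF2a-CHOP signalling; quantity: 500 reporter cells seeded per well; buffer or medium: F12 medium containing 10% fetal bovine serum; compound: one dose, 10 µM in 0.5% DMSO; incubation: 6 h compound treatment, 37 °C; measured by: Steady-Glo luciferase luminescence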
TLR4-MyD88 BLA = TLR4-MyD88 interaction inhibition in cells | HeLa CL3-4 TLR4/MyD88 BLA complementation, FRET ratio | AID 861 | actives 0.18% (n = 200,000) | inhibition, % at 8.4 µM | O00206+Q99836; in the data active means inhibition above about 25%
CHOP inhibitor = blocks CHOP induction under ER stress; AID 2732; CHO-K1 CHOP-promoter luciferase, tunicamycin-induced, 15-18 h; inhibition, % at 10 µM; actives 3.8% (n = 220,000);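 active means compounds that reduced the stress-induced luciferase reporter signal by more than about 70% of percent inhibition, limit read from the data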
CHOP confirm = confirmation of CHOP induction inhibitors | shares compounds with CHOP inhibitor | CHO-CHOP promoter luciferase reporter, tunicamycin-induced, luminescence | inhibition, % at 10 µM | actives 45% (n = 2,100) | AID 504437;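 active means mean of three repeat readings of reporter signal inhibition above a set limit, cut at about 70% in these data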
Hits are given with their value; – = inactive; · = not tested or not shown.

SMILES	NOD2 RIPK2 PPI	XBP1 UPR activ	TLR9-MyD88 block	CHOP UPR activ	TLR4-MyD88 BLA	CHOP inhibitor	CHOP confirm
O=C1N(Cc2ccccc2F)c2ccccc2C12OCCCO2	–	–	–	–	–	–	·
COc1cccc(N(CC(=O)NC2CCCC2)C(=O)CCC(=O)Nc2cc(C)on2)c1	–	–	–	–	·	·	·
CCOC(=O)/C(=C\c1ccc(OC(F)F)cc1)C1=Nn2c(nnc2-c2ccc(Cl)cc2)SC1	–	·	–	·	–	107.5	120.2
CC(C)Oc1ccc(CNC(=S)N/N=C/c2ccc([N+](=O)[O-])cc2)cc1	–	–	–	–	–	98	102
Cc1ccc(-c2cc(-c3ccc(Cl)cc3)c(C#N)c(N)n2)o1	–	–	–	–	–	97.9	–
C=CCn1c(SCc2nc3sc4c(c3c(=O)[nH]2)CCCC4)nc2ccccc2c1=O	–	–	–	–	–	–	·
Cc1ccc(C(=O)NNC(=S)NC(=O)c2ccc(Cl)cc2Cl)cc1	–	–	–	–	–	98	–
O=C(NCc1nc(-c2ccc(C(F)(F)F)cc2)no1)Nc1ccc(OC(F)(F)F)cc1	–	–	·	–	·	100	106
O=C(Nc1cccc(Cl)c1Cl)c1cc(S(=O)(=O)NCCc2ccccc2)ccc1F	–	–	–	–	–	97	88
N#Cc1c(Cl)c(Cl)c2nnc(-c3ccc(Br)cc3)n2c1Cl	·	–	·	–	–	104	–
Cc1cc2cc(C=C(C#N)C#N)c(Cl)nc2cc1C	–	–	–	–	–	97	–
COC(=O)/C=C1\OC(c2ccccc2)=CC1=O	·	–	·	–	–	108	–
CC(C(=O)Nc1ccc(O)cc1C(=O)O)N1C(=O)/C(=C\c2cccs2)SC1=S (centres undefined)	–	–	–	–	·	·	·
COc1cccc(NC(=O)c2ccccc2)c1	–	–	–	–	·	·	·
O=C(O)CSCC(=O)Nc1ccc(C2CCCCC2)cc1	–	–	–	–	–	99	108
COc1ccc(C(C)=O)cc1Cn1c(C)c(C(=O)NCc2ccc3c(c2)OCO3)sc1=O	–	·	·	·	·	·	·
CCCc1cc(-c2nc(N)ncc2-c2ccc3c(c2)OCCCO3)c(O)cc1OC	–	–	–	–	–	106	122
CC(C)CN(C(=O)C1COc2ccccc2O1)c1c(N)n(CC(C)C)c(=O)[nH]c1=O (centres undefined)	–	–	–	–	·	·	·
COc1ccc(-c2csc(NC(=O)Nc3ccccc3)n2)cc1	–	–	–	–	·	·	·
CCn1nnc(NC(=O)C(c2ccccc2)c2ccccc2)n1	–	–	–	–	–	–	·
CCn1ncc(Br)c1C(=O)Nc1ccc(OC(F)(F)F)cc1	–	–	–	–	·	·	·
Cc1cccc(NNC(=S)Nc2c(C)cccc2C)c1	–	–	–	–	·	·	·
O=C(NCCc1ccc(Cl)cc1)Nc1cccc(Cl)c1	–	–	–	–	–	100	–
N=C1/C(=C\c2ccc(-c3cc(Cl)cc(Cl)c3)o2)C(=O)N=C2SC=C(c3ccccc3)N12	–	–	–	–	–	–	·
CCCOc1ccccc1C1CC(=O)NC(C)=C1C(=O)OCC(C)C (centres undefined)	–	–	–	–	–	99	116
SMILES	NOD2 RIPK2 PPI	XBP1 UPR activ	TLR9-MyD88 block	CHOP UPR activ	TLR4-MyD88 BLA	CHOP inhibitor	CHOP confirm
O=C(CSc1cccc(C(F)(F)F)c1)NC(=O)c1ccccc1	–	–	–	–	–	–	·
COc1ccc(-c2noc(N3CCC(C(=O)N(C)c4ccccc4)CC3)n2)cc1	–	–	–	–	·	·	·
CC(C)COC(=O)/C(C#N)=C/c1c[nH]c2ccccc12	–	–	–	–	–	101	–
Cc1ccc(CN2C(=O)N/C(=C/c3ccc4c(c3)n(C)c(=O)n4C)C2=O)cc1	·	–	·	–	–	106	–
Cc1ccccc1N=C(NOCc1ccccc1)c1nonc1N	–	–	–	–	–	100	–
Cc1c(C(=O)N/N=C/c2ccc(Cl)cc2)[nH]c2ccc(Cl)cc12	–	–	–	–	–	98	–
